Data set [1] has as its system Mus musculus. The experiment in a line: Antinociceptive activity against acetic acid-induced writhing in sc dosed KM mouse for 30 mins relative to indomethacin. The class given is functional. In outline:
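Writhing ED50 from sc dosing (8 mice per group, 10% Tween-80 vehicle, 0.7% acetic acid ip 20 min after dosing, writhes counted for 30 min) expressed as a potency ratio relative to indomethacin run in parallel.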
(An intraperitoneal irritant provokes the stretching counted in writhing tests.)

Data set [2] concerns Mus musculus. The experiment in a line: Antinociceptive activity against acetic acid-induced writhing in sc dosed KM mouse for 30 mins. To be noted: 0.5 h. It counts as functional. In a few lines:
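Mice, half male and half female, 8 per group, in cages at 23 ± 2 °C, 40–60% humidity and a 12 h light/dark cycle. Compounds were dissolved in 10% Tween-80 (aq) as twofold serial dilutions and given sc as a single 0.2 mL dose, with vehicle control. After 20 min, 0.2 mL of 0.7% acetic acid was given ip. Writhes were counted for 30 min. ED50 reported with 95% C.L.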

The species entered for data set [3] is Mus musculus. The experiment in a line: Toxicity in KM mouse assessed as relative pungent potency for 30 mins by wiping test relative to capsaicin. It counts as organism-based. The note with it: in vivo, 0.5 h. In outline:
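RPP was derived from MPP values read off the eye-drop dose–response curve (movements counted for 30 min, 6 animals per concentration). It was scaled to the pain-producing potency of capsaicin, set as 1000.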

Data set [4] is filed under the species Mus musculus. The experiment in a line: Toxicity in KM mouse assessed as moderate pain producing potency for 30 mins by wiping test. It counts as organism-based. To be noted: in vivo, 0.5 h. In a few lines:
(§1)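 Eye-drop test. Twofold dilutions were dropped into the right eye, with vehicle in the left eye as control. Protective movements (scratching, wiping the eye with the foreleg) were counted for 30 min. Six animals per concentration, half male and half female. A dose–response curve was built from group means, and MPP was taken as the concentration giving 32 scratches.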

The species entered for data set [5] is Mus musculus. The experiment in a line: Toxicity in KM mouse assessed as number of protective movements for 30 mins by wiping test. It counts as organism-based. To be noted: in vivo, 0.5 h. In outline: as §1

Broadly, the ED50 is the dose that gives a 50% effect, or the effect in half of the subjects. A lower ED50 goes with an effect at a small dose. Consider `CCCCCCCC(=O)OCc1ccc(O)c(OC)c1` [VANILLYL CAPRYLATE], for which, in the data set on Mus musculus [1], the Ratio amounted to 0.8. The molecule further registered an ED50 with Mus musculus [2] of 12.6 mg/kg. Besides, the figures for the Activity entry in the data set listed under Mus musculus [3], in the data set listed under Mus musculus [4] and in the data set filed under Mus musculus [5] were “Non-toxic”, “Non-toxic” and 28, respectively.
As to `CCCCCCCCCC(=O)OCc1ccc(OCCCCCC)c(OC)c1`, in the data set with Mus musculus [1], the Ratio is on record as 5.89. This molecule gave an ED50 in the data set with Mus musculus [2] of 1.84 mg/kg. Further, the Activity entry in the data set filed under Mus musculus [3] is recorded as “Non-toxic”; in the data set listed under Mus musculus [4], “Non-toxic”; in the data set listed under Mus musculus [5], 11.
For `CCCCCCCCCCCC(=O)OCc1ccc(O)c(OC)c1` [VANILLYL LAURATE], the Ratio in the data set with Mus musculus [1] came to 0.52. This molecule also yielded an ED50 with Mus musculus [2] of 19.4 mg/kg. For the same molecule, the Activity result in the data set filed under Mus musculus [3] is reported as “Non-toxic”; in the data set filed under Mus musculus [4], “Non-toxic”; in the data set listed under Mus musculus [5], 22.
As for `CCCCCCCCCC(=O)OCc1ccc(OCCCC)c(OC)c1`, in the data set with Mus musculus [1], the Ratio is recorded as 3.19. This molecule came in with an ED50 with Mus musculus [2] of 3.16 mg/kg. In addition, the Activity entry in the data set listed under Mus musculus [3] is on record as “Non-toxic”; in the data set listed under Mus musculus [4], “Non-toxic”; in the data set filed under Mus musculus [5], 8.
Consider `COc1ccc2c(c1)c(CC(=O)O)c(C)n2C(=O)c1ccc(Cl)cc1` [INDOMETHACIN], for which, in the data set with Mus musculus [1], the Ratio was 1.
Consider `CCCCCCCCCC(=O)OCc1ccc(OCC)c(OC)c1`, for which, in the data set with Mus musculus [1], the Ratio is recorded as 2.57. In the data set on Mus musculus [2], this molecule displayed an ED50 of 3.92 mg/kg. Further, the Activity result in the data set filed under Mus musculus [3] is on record as “Non-toxic”; in the data set filed under Mus musculus [4] it was “Non-toxic”; in the data set filed under Mus musculus [5], 4.
With `COc1cc(CNC(=O)CCCC/C=C/C(C)C)ccc1O` [CAPSAICIN], the Activity in the data set listed under Mus musculus [4] was determined as 0.099 mg/mL.
Take `CCCCCCCCCC(=O)OCc1ccc(O)c(OC)c1` [VANILLYL DECANOATE]: in the data set with Mus musculus [1], the Ratio came to 0.65. In addition, in the data set with Mus musculus [2], the ED50 turned out to be 15.6 mg/kg. Further, the Activity entry in the data set filed under Mus musculus [3] is reported as “Non-toxic”; in the data set filed under Mus musculus [4], “Non-toxic”; in the data set listed under Mus musculus [5], 25.

Source of the values: ChEMBL document CHEMBL1153572, “Synthesis and antinociceptive activity of capsinoid derivatives” (Eur J Med Chem, 2009).
